SMILES strings stand for the structures. Activity calls are given as the source filed them. No cut-off for these calls is given here.

The subject of series [1] is Jurkat. The series can be described thus: Inhibition of apoptosis in human Jurkat cells assessed as caspase-3 expression relative to beta-actin at 10 ug/ml after 24 hrs by RT-PCR analysis. The format is functional. In short, it runs like this:
(§1)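 Jurkat cells (10^6/mL) exposed to 10 µg/mL peptide for 24 h (described as overnight in methods), with DMSO control. Total RNA extracted with TRIzol. Caspase-3, -8 and -9 transcripts measured by SYBR qPCR: 95 C for 5 min, then 35 cycles of 95 C for 30 s and 60 C for 45 s. Values given in arbitrary units relative to β-actin.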

The subject of series [2] is Jurkat. In words: Induction of DNA fragmentation in human Jurkat cells at 10 ug/ml after 24 hrs by agarose gel electrophoresis. The format is functional, cell-based. The gist of the method:
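Jurkat cells treated 24 h with 10 µg/mL peptide versus DMSO. About 2×10^6 cells lysed overnight at 37 C in Tris-HCl pH 8.5 with EDTA, 5% SDS and proteinase K. Lysates heat-inactivated, RNase-treated, DNA precipitated with isopropanol and ethanol-washed. Fragmentation assessed by gel electrophoresis.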

Series [3] relates to PBMC. The series can be described thus: Immunosuppressive activity in human PBMC assessed as inhibition of PHA-induced proliferation after 4 days by MTT assay. The format is functional, cell-based. The gist of the method:
(§2)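 PBMC (2×10^5 cells/well) in supplemented RPMI-1640, stimulated with 5 µg/mL PHA, with peptide at 1, 10 or 100 µg/mL. DMSO dilutions as control; no-PHA wells as baseline. Proliferation read by MTT after 4 days of incubation. Data given as mean OD of quadruplicate wells ± SE.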
(In general: Tetrazolium assays rely on reduction of a dye to a coloured formazan, in cell work by metabolically active cells.)

For series [4], the system named is PBMC. The series can be described thus: Anti-inflammatory activity in human PBMC assessed as inhibition of LPS-induced TNFalpha production at 10 ug/ml after overnight incubation by immunoassay. The class given is functional. The gist of the method: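 Diluted venous blood from a single donor (10× in RPMI-1640), 1 mL cultures, stimulated with 1 µg/mL LPS from E. coli O:111:B4. Peptides added at 1 and 10 µg/mL from DMSO stock (5 mg/200 µL) diluted in RPMI-1640. DMSO dilutions served as 100% controls. Overnight incubation, then supernatants frozen at -20 C and TNF-α measured by ELISA.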

Series [5] relates to PBMC. The series can be described thus: Cytotoxicity against human PBMC assessed as reduction in cell viability at 10 ug/ml after 24 hrs by MTT assay. The format is cell-based. In short, it runs like this:
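Single-donor PBMC isolated on LSM, resuspended in RPMI-1640 with 10% FCS, L-glutamine, pyruvate, 2-mercaptoethanol and antibiotics. Cells plated at 3×10^5 per well and cultured 24 h with peptide at 1, 10 or 100 µg/mL. Survival read by MTT and expressed as % viable cells versus matched DMSO controls.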

Another series relates to HT-29. The series can be described thus: Cytotoxicity against human HT-29 cells at 25 ug/ml. The format is functional, cell-based.
A further series relates to A-431. In words: Cytotoxicity against human A431 cells at 25 ug/ml. The class given is functional, cell-based.
The test system of series [6] is Jurkat. The series can be described thus: Inhibition of apoptosis in human Jurkat cells assessed as caspase-8 expression relative to beta-actin at 10 ug/ml after 24 hrs by RT-PCR analysis. The format is functional. In short, it runs like this:
as §1

The subject of series [7] is Jurkat. The series can be described thus: Inhibition of apoptosis in human Jurkat cells assessed as caspase-9 expression relative to beta actin at 10 ug/ml after 24 hrs by RT-PCR analysis. The class given is functional. The gist of the method:
as §1

In series [8] the target is T1, Prostaglandin G/H synthase 1 (Ovis aries) (UniProt P05979).
T1 sequence (whole entry): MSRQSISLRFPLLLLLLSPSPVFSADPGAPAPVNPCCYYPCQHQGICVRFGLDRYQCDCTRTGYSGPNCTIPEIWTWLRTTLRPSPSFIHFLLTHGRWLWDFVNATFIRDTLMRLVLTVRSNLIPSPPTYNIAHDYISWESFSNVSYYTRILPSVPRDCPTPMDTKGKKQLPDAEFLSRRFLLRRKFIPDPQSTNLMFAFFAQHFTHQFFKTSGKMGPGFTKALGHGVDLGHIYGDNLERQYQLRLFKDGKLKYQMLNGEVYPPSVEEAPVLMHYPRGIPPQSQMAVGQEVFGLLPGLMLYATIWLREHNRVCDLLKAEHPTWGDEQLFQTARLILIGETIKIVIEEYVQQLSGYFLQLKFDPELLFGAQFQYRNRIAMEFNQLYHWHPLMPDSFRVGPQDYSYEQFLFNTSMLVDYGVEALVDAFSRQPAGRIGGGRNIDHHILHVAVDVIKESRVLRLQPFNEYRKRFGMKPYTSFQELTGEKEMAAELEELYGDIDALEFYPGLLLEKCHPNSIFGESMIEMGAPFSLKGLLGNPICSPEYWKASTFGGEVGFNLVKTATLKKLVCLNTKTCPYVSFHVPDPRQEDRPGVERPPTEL
In words: Inhibition of ovine COX-1 assessed as PGE2 formation at 1000 pg/ml (reference value: 981 ng/ml).

In series [9] the target is T2, Prostaglandin G/H synthase 2 (Homo sapiens) (UniProt P35354).
T2 sequence (whole entry): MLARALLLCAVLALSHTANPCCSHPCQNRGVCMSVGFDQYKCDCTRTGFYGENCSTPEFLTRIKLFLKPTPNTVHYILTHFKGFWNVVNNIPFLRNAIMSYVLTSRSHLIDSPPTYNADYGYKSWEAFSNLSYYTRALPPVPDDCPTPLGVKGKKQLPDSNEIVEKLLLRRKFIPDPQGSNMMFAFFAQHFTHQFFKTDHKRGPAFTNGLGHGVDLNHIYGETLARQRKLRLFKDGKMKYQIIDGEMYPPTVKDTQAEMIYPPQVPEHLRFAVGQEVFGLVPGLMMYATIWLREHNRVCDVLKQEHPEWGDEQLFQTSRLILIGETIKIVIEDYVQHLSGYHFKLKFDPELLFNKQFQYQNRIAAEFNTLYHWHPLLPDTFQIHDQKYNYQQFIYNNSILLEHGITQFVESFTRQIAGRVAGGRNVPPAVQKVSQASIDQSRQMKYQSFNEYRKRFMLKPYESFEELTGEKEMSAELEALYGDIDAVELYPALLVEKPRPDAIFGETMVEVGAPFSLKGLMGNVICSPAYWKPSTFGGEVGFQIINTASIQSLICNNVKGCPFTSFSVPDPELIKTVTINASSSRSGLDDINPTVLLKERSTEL
The series can be described thus: Inhibition of human recombinant COX-2 assessed as PGE2 formation at 5000 pg/ml (reference value: 1072 ng/ml).

The test system of series [10] is PBMC. In words: Immunosuppressive activity in human PBMC assessed as inhibition of PHA-induced cell proliferation at 10 ug/ml after 4 days by MTT assay. The format is functional, cell-based. The gist of the method:
as §2

The target in series [11] is T1, Prostaglandin G/H synthase 1 (Ovis aries). The series can be described thus: Inhibition of ovine COX-1 assessed as PGE2 formation at 100 pg/ml (reference value: 981 ng/ml).
For series [12], the target named is T2, Prostaglandin G/H synthase 2 (Homo sapiens). In words: Inhibition of human recombinant COX-2 assessed as PGE2 formation at 1000 pg/ml (reference value: 1072 ng/ml).
For series [13] the target is unchanged. In words: Inhibition of human recombinant COX-2 assessed as PGE2 formation at 100 pg/ml (reference value: 1072 ng/ml).

Turning to `CC[C@H](C)[C@@H]1NC(=O)[C@H](CC(C)C)NC(=O)[C@H](Cc2ccccc2)NC(=O)CC[C@H](Cc2ccccc2)NC(=O)[C@@H]2CCCN2C(=O)[C@@H]2CCCN2C(=O)[C@H](C(C)C)NC(=O)[C@H](CC(C)C)NC(=O)[C@H]([C@@H](C)CC)NC1=O`, the “fold change (FC)” value turned out to be 0 in the series with Jurkat [1], 0.591 with Jurkat [6] and 0.538 in the series on Jurkat [7]. For the same compound, the result with Jurkat [2] and in the series with PBMC [10] was Active. The Activity result with PBMC [3] is “Dose-dependent effect”; in the series with PBMC [5] it was “Non-Toxic”; in [8] it was 1030 ng/mL; in [9], 1230 ng/mL; in series [11], 1110 ng/mL; in series [12], 1060 ng/mL. The Activity in series [13] is 1180 ng/mL. Besides, the inhibition result with PBMC [4] is “Active”. Further, the result with HT-29 and in the series on A-431 was inactive.

(Values after ChEMBL document CHEMBL4043099, “Synthesis and biological activity of cyclolinopeptide A analogues modified with γ4-bis(homo-phenylalanine)” (Bioorg Med Chem, 2017).)
